ChEMBL document CHEMBL4177525, “Synthesis and evaluation of frentizole-based indolyl thiourea analogues as MAO/ABAD inhibitors for Alzheimer's disease treatment” (Bioorg Med Chem, 2017)
Calls of active or inactive are those of the source. The calls are words filed in the database; no cut-off is given here.

How the values were obtained:
[1] = biological target: Peroxidase (Raphanus sativus, UniProt K7N5L9); test: Inhibition of horse radish peroxidase assessed as residual activity by amplex red dye based fluorescence assay
Chain of Peroxidase (K7N5L9 whole entry): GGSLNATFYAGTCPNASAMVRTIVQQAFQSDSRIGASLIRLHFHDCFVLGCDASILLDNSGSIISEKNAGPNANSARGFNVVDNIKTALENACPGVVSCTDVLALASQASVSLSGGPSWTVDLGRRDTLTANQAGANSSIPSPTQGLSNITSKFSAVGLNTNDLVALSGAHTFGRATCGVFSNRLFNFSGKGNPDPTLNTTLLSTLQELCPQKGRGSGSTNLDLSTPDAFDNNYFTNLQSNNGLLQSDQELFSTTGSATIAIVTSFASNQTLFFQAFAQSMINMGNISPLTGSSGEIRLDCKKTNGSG
How it was run: (§1)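 HRP (0.02 U/mL) given H2O2 20 µM directly as substrate plus Ampliflu Red 20 µM in 50 mM potassium phosphate pH 7.4. Compound at 50 or 5 µM, 1% DMSO; controls DMSO only. Resorufin fluorescence read at ex 535/em 595 nm, 30°C, as remaining HRP activity.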

[2] = Solubility of the compound at 100 uM; format: physicochemical
How it was run: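 Compounds checked for solubility in assay buffer at 100 µM.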

[3] = biological target: Amyloid beta-binding alcohol dehydrogenase (Homo sapiens, UniProt Q2L8D9); test: Inhibition of ABAD (unknown origin) assessed as residual activity at 100 uM using acetoacetyl-CoA in presence of NADH by spectrophotometric assay relative to control
How it was run: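 Recombinant ABAD at 0.5 µg/mL with NADH 250 µM and acetoacetyl-CoA 120 µM; compound at 100 µM in 1% DMSO, controls with matching DMSO. Buffer 10 mM HEPES, 0.5% gelatin, pH 7.4 at 37°C. NADH consumption read as falling absorbance at 340 nm; reported as % remaining activity ± SEM from two biological repeats, each with three technical repeats.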

[4] = biological target: T1, Amine oxidase [flavin-containing] A (Homo sapiens, UniProt P21397); test: Inhibition of human purified MAO-A expressed in insect cell membranes assessed as reduction in conversion of kynuramine to 4-hydroxyquinoline by spectrophotometric assay
T1 sequence (P21397 whole entry): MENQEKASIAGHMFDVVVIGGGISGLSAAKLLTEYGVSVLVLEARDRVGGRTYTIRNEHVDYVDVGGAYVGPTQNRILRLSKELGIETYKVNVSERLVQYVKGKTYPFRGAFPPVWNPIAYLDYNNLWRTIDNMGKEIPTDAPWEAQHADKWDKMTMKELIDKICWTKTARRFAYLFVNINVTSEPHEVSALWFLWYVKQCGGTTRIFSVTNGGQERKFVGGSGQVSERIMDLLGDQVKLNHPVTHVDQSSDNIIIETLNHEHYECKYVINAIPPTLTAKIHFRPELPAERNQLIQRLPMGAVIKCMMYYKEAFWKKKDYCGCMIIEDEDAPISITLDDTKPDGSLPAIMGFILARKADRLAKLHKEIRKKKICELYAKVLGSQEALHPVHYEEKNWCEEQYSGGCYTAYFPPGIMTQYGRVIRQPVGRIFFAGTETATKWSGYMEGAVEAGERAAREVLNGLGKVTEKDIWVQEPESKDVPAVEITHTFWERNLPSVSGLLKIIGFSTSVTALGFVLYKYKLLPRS

[5] = biological target: T2, peroxidase (horseradish peroxidase) (Raphanus sativus, UniProt K7N5L9); test: Inhibition of horse radish peroxidase assessed as residual activity at 5 uM by amplex red dye based fluorescence assay; conditions: horseradish peroxidase (isolated enzyme), probe Amplex Red, read-out: Activity; how it was run: as §1
T2 sequence (K7N5L9 whole entry): as the sequence (K7N5L9 whole entry) above

[6] = biological target: T2, peroxidase (horseradish peroxidase); test: Inhibition of horse radish peroxidase assessed as residual activity at 50 uM by amplex red dye based fluorescence assay; conditions: horseradish peroxidase (isolated enzyme), probe Amplex Red, read-out: Activity; how it was run: as §1
[7] = biological target: T1, Amine oxidase [flavin-containing] A; test: Inhibition of human membrane bound MAO-A expressed in insect cell membranes assessed as reduction in conversion of kynuramine to 4-hydroxyquinoline by spectrophotometric assay
How it was run: (§2)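 Human MAO-A or MAO-B expressed in insect cell membranes, diluted 1/4000 (A) or 1/2000 (B). Kynuramine at 2×KM: 60 µM for MAO-A, 30 µM for MAO-B. Assay in 50 mM potassium phosphate pH 7.5, 30°C, 1% DMSO, absorbance at 314 nm. Inhibitor varied over 4 orders of magnitude, up to 100 µM. Linear rates from 8-10 assays fitted by 3-parameter regression with bottom fixed at zero; IC50 ± SE of estimate.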

[8] = Quenching activity of the compound assessed as reduction in resorufin fluorescence; format: functional
How it was run: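 Resorufin at 1 µM and 10 µM measured for fluorescence in the presence of compound at 50 µM.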

[9] = biological target: T3, Amine oxidase [flavin-containing] B (Homo sapiens, UniProt P27338); test: Inhibition of human membrane bound MAO-B expressed in insect cell membranes assessed as reduction in conversion of kynuramine to 4-hydroxyquinoline by spectrophotometric assay; how it was run: as §2
T3 sequence (P27338 whole entry): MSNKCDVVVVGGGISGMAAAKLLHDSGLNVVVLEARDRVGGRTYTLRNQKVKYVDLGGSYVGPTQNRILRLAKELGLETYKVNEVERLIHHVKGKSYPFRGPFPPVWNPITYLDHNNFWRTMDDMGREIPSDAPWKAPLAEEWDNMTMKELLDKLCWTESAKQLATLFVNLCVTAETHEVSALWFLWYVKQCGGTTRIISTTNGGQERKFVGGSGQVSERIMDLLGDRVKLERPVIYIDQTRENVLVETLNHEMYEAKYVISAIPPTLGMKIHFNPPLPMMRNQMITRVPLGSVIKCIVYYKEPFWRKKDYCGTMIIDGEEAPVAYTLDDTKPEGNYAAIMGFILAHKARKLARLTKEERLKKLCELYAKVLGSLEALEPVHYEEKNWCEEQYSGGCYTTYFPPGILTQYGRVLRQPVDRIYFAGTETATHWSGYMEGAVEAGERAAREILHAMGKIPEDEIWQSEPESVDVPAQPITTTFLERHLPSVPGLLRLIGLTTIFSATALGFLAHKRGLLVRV

[10] = Cytotoxicity against CHOK1 cells assessed as reduction in cell viability after 24 hrs by MTT assay; format: cell-based, Cricetulus griseus; conditions: chinese hamster, CHO-K1 cells; read-out: LC50
How it was run: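 CHO-K1 cells grown as ECACC recommends, seeded 8000 per well; compounds from DMSO stocks diluted in F-12 with 10% FBS and 1% pen/strep (final DMSO at most 0.5%), exposed 24 h. Medium then replaced with 10 µM MTT for about 3 h, formazan dissolved in DMSO, absorbance read at 570 nm (650 nm reference). LC50 from control-subtracted triplicates by four-parameter regression; mean ± SEM of 3 independent runs.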

[11] = Lipophilicity of the compound assessed as capacity factor at pH 3.5 by HPLC analysis; format: physicochemical; conditions: buffer
How it was run: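 Capacity factor k from gradient HPLC on reversed-phase C18 in acid polar organic mode, pH ~3.5.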

| SMILES | IC50 [1] [µM] | solubility [2] | Activity [3] [%] | IC50 [4] | activity at 5 µM [5] [%] | activity at 50 µM [6] [%] | IC50 ([7]; read-out: IC50) [µM] | Activity [8] | IC50 ([9]; read-out: IC50) [µM] | CC50 at 24 h [10] [µM] | IC50 ([4]; read-out: IC50) [µM] | K [11] | IC50 [7] | IC50 [9] |
| --- | --- | --- | --- | --- | --- | --- | --- | --- | --- | --- | --- | --- | --- | --- |
| Oc1ccc(NC(=S)Nc2ccc3[nH]ccc3c2)cc1 | 1.01 | Soluble | 90.9 | Not Active | 41.5 | 31 | > 100 | inactive | 17 | 848 | – | – | – | – |
| S=C(Nc1ccc2[nH]ccc2c1)Nc1cccc2cnccc12 | – | Soluble | 96.5 | – | 63.3 | 47.9 | 24 | inactive | 4 | > 400 | 24 | – | – | – |
| S=C(Nc1ccccc1)Nc1ccc2[nH]ccc2c1 | – | Soluble | 85.8 | – | 81.4 | 46.1 | 57.5 | inactive | 60 | 337 | > 30 | – | – | – |
| Oc1ccc(NC(=S)Nc2ccc3[nH]ccc3c2)cc1Cl | 1.01 | Soluble | 49.1 | – | 39.9 | 26.4 | 58 | inactive | 8.6 | 447 | 58 | 3.76 | – | – |
| CC(=O)c1ccc(NC(=S)Nc2ccc3[nH]ccc3c2)cc1 | – | Soluble | 79.2 | – | 66.3 | 41.8 | – | inactive | – | 154 | 67 | – | – | – |
| CC(=O)Nc1ccc(NC(=S)Nc2ccc3[nH]ccc3c2)cc1 | – | Soluble | 93 | – | 68.1 | 39.3 | 70 | inactive | 37 | 1040 | 71 | – | – | – |
| COc1ccc(CNC(=S)Nc2ccc3[nH]ccc3c2)cc1 | – | Soluble | 88.5 | Not Active | 83.5 | 54.4 | – | inactive | – | 232 | – | – | – | – |
| COc1ccc(NC(=S)Nc2ccc3[nH]ccc3c2)cc1 | – | Soluble | 91.3 | – | 67.6 | 46.5 | 36 | inactive | 37 | 476 | 36 | – | – | – |
| OCc1ccc(NC(=S)Nc2ccc3[nH]ccc3c2)cc1 | – | Soluble | 84.2 | Not Active | 88.2 | 51.4 | – | inactive | – | 1080 | – | – | – | – |
| O=C(c1ccccc1)c1ccc(NC(=S)Nc2ccc3[nH]ccc3c2)cc1 | – | Soluble | 80.4 | Not Active | 79.1 | 71.4 | – | inactive | – | 20 | – | – | – | – |
| Oc1cc(Cl)ccc1NC(=S)Nc1ccc2[nH]ccc2c1 | – | Soluble | 76 | – | 58.9 | 35.9 | 6.3 | inactive | 0.3 | 251 | 39 | – | – | – |
| CCOC(=O)c1ccc(NC(=S)Nc2ccc3[nH]ccc3c2)cc1 | – | Soluble | 74.6 | – | 65.8 | 36.6 | – | inactive | – | 123 | 71 | – | – | – |
| COc1ccc2nc(NC(=O)Nc3ccccc3)sc2c1 [FRENTIZOLE] | – | – | – | Not Active | – | – | – | – | – | 31 | – | – | Not Active | Not Active |
| COC(=O)c1cc(NC(=S)Nc2ccc3[nH]ccc3c2)ccc1O | – | Soluble | 90 | Not Active | 61.2 | 42.2 | > 100 | inactive | 31 | 423 | – | – | – | – |
| Oc1ccccc1NC(=S)Nc1ccc2[nH]ccc2c1 | 0.8 | Soluble | 85 | – | 43.9 | 36.9 | 14 | inactive | 4 | 509 | 39 | – | – | – |
| COc1ccc(NC(=S)Nc2ccc3[nH]ccc3c2)cc1OC | – | Soluble | 93.8 | Not Active | 61 | 41.5 | – | inactive | – | 797 | – | – | – | – |
| Oc1ccc(CNC(=S)Nc2ccc3[nH]ccc3c2)cc1O | 0.8 | Soluble | 81.5 | Not Active | 38.3 | 31.2 | – | inactive | – | 471 | – | – | – | – |
| Cc1ccc(NC(=S)Nc2ccc3[nH]ccc3c2)c(O)c1 | – | Soluble | 87.2 | Not Active | 47.3 | 36.2 | 24 | inactive | 3.2 | 370 | – | – | – | – |
| S=C(Nc1ccc(Br)cc1)Nc1ccc2[nH]ccc2c1 | – | Soluble | 83 | – | 82 | 52.8 | 23 | inactive | 58 | 220 | 5.9 | 4.355 | – | – |
| S=C(Nc1ccc(Oc2ccccc2)cc1)Nc1ccc2[nH]ccc2c1 | – | Soluble | 90.9 | Not Active | 73.1 | 65.6 | – | inactive | – | 36 | – | – | – | – |
| Oc1cccc(NC(=S)Nc2ccc3[nH]ccc3c2)c1 | – | Soluble | 91.6 | Not Active | 81.4 | 50.9 | – | inactive | – | 977 | – | – | – | – |
